From ChEMBL document CHEMBL4665761, “Optimizing the Benefit/Risk of Acetyl-CoA Carboxylase Inhibitors through Liver Targeting” (J Med Chem, 2020)

How the values were obtained:
[1] = AUC (0 to 24 hrs) in Wistar-Hannover rat plasma at 4 mg/kg, po and measured up to 24 hrs by LC/MS-MS analysis; assay type: ADME, organism-based; design: route oral, dose 4 mg/kg, time <=24
Summary of the method: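 Male Wistar-Hannover rats (240–350 g), housed singly after 1 week of acclimation, were dosed orally. AUC0–24 came from plasma concentration–time data by the linear trapezoidal rule, averaged for n = 2. Lower detection limit was 1 ng/mL.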

[2] = molecular target: Solute carrier family 22 member 2 (Homo sapiens, UniProt O15244); assay: Inhibition of human SLC22A2 expressed in HEK293 cells in presence of para-aminohippuric acid/metformin; assay type: cell-based
Chain of Solute carrier family 22 member 2 (O15244 whole entry): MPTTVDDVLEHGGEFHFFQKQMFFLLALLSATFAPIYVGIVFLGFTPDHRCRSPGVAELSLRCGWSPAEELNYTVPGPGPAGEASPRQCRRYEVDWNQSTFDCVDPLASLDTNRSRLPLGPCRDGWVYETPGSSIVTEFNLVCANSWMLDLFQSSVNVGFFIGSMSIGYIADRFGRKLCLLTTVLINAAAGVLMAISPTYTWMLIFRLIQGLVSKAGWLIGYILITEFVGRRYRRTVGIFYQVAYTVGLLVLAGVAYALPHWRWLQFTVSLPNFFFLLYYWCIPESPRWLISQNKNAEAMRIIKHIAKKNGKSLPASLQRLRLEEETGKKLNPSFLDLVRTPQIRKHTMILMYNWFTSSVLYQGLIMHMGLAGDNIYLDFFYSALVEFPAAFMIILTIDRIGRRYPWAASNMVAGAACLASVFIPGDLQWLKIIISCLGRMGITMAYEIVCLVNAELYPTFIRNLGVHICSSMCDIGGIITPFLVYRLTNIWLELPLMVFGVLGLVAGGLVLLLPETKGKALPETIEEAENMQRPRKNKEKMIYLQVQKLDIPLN

[3] = molecular target: Broad substrate specificity ATP-binding cassette transporter ABCG2 (Homo sapiens, UniProt Q9UNQ0); assay: Inhibition of human ABCG2 expressed in MDCK2-LE cells in presence of […]; assay type: cell-based, MDCKII-LE
Chain of Broad substrate specificity ATP-binding cassette transporter ABCG2 (Q9UNQ0 whole entry): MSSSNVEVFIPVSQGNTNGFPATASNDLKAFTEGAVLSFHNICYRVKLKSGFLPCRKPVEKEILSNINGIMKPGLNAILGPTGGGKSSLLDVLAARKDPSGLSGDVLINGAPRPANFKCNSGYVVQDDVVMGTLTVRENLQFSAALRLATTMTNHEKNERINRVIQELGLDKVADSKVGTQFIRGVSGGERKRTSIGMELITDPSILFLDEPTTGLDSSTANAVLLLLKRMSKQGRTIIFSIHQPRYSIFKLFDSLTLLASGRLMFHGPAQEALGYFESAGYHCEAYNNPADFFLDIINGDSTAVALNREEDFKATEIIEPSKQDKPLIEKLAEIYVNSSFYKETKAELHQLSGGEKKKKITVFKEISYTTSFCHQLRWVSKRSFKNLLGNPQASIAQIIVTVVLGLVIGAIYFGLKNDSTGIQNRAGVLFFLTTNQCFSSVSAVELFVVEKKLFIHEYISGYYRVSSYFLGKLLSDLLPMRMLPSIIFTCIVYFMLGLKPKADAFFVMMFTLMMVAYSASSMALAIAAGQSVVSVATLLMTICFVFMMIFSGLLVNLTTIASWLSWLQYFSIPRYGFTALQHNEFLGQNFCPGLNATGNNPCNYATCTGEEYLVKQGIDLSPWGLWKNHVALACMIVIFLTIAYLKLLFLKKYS

[4] = molecular target: T1, Cytochrome P450 1A2 (Homo sapiens, UniProt P05177); assay: Activation of CYP1A2 in human hepatocytes at 0.5 to 200 uM; assay type: ADME, cell-based, Hepatocyte; conditions: dose 0.5-200 µM
T1 sequence (P05177 whole entry): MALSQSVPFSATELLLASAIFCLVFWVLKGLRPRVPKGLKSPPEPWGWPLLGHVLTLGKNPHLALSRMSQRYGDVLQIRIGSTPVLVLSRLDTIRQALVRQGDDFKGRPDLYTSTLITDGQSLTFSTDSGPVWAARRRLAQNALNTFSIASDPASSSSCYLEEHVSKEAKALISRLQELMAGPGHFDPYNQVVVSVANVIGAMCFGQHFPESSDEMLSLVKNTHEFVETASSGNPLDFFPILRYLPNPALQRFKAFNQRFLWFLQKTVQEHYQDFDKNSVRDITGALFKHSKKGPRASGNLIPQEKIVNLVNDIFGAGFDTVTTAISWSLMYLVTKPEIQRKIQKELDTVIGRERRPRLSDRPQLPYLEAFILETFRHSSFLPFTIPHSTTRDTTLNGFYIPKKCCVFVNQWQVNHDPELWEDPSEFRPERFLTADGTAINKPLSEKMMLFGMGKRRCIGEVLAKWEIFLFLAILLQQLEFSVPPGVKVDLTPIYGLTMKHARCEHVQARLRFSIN

[5] = Induction of CYP1A2 mRNA expression in human hepatocytes at 0.5 to 200 uM; assay type: ADME, cell-based, Hepatocyte; conditions: dose 0.5-200 µM
Summary of the method: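 Individual human hepatocyte lots treated at 0.5–200 µM. Read-out is messenger RNA levels of CYP1A2 and CYP3A4.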

[6] = molecular target: Cytochrome P450 2B6 (Homo sapiens, UniProt P20813); assay: inhibition of CYP2B6 in human liver microsomes; assay type: ADME
Chain of Cytochrome P450 2B6 (P20813 whole entry): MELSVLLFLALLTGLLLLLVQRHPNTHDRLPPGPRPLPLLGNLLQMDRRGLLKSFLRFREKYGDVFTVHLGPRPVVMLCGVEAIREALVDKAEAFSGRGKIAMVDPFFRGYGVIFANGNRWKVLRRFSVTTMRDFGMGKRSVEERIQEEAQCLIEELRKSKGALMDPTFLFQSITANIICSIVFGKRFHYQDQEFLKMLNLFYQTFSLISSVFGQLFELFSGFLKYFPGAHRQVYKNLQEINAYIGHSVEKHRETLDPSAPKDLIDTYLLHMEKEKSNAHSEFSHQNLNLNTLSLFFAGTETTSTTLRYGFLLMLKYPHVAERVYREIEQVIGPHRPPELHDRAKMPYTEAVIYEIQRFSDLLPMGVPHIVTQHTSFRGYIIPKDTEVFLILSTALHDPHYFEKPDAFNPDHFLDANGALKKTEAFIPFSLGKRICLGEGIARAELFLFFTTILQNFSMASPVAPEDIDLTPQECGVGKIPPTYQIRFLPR

[7] = molecular target: T1, Cytochrome P450 1A2; assay: inhibition of CYP1A2 in human liver microsomes; assay type: ADME
[8] = Drug uptake in human hepatocytes assessed as ratio of active uptake intrinsic clearance to passive diffusion clearance at 1 uM up to 15 mins by LC-MS/MS analysis; assay type: ADME, cell-based, Hepatocyte; conditions: 0.25 h
[9] = Drug uptake in human hepatocytes assessed as passive diffusion clearance at 1 uM up to 15 mins in presence of rifamycin SV by LC-MS/MS analysis; assay type: ADME, cell-based, Hepatocyte; conditions: 0.25 h
[10] = Inhibition of rat ACC2 using acetyl-CoA as substrate incubated for 20 mins in presence of [14C]O3 by liquid scintillation counting method
Summary of the method: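 Purified rat isozyme in a 96-well radioenzymatic assay measuring incorporation of [14C]-bicarbonate into [14C]-malonyl-CoA. Dose-response run at saturating ATP, where IC50 approximates Ki for uncompetitive inhibitors.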

[11] = Drug uptake in Wistar-Hannover rat assessed as plasma concentration at 10 mg/kg, po after 6 hrs by LC/MS-MS analysis; assay type: ADME, organism-based
Summary of the method: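 Male Wistar-Hannover rats, n = 2 or 3, given an oral suspension in 0.5% methyl cellulose with 0.1% Tween 80; one compound was dosed as the HCl salt. Total plasma and liver concentrations were measured 6 h post-dose. Kp = liver/plasma total concentration. Kpu,u uses fu values from equilibrium dialysis.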

| SMILES | AUC(0-t) [1] [ng·h/mL] | IC50 [2] [µM] | IC50 [3] [µM] | Activity [4] | Activity [5] | IC50 [6] [µM] | IC50 [7] [µM] | Ratio [8] | CLH [9] [µL/min/mg] | IC50 [10] [µM] | concentration at 6 h [11] [ng/mL] |
| --- | --- | --- | --- | --- | --- | --- | --- | --- | --- | --- | --- |
| COc1cc(C(=O)N2CCC3(CC2)CC(=O)c2nn(C(C)(C)C)cc2O3)cc(-c2ccc(C(=O)O)cc2)n1 | 322 | – | – | – | – | – | – | – | – | – | – |
| COc1cc(C(=O)N2CCC3(CC2)CC(=O)c2c(cnn2C(C)C)C3)cc(-c2ccc(C(=O)O)cc2)n1 [CLESACOSTAT] | – | > 30 | 68 | Not Active | Not Active | > 50 | > 50 | 8.7 | 2.7 | 0.00824 | 314 |
